From ChEMBL document CHEMBL4251662, “Alkyl indole-based cannabinoid type 2 receptor tools: Exploration of linker and fluorophore attachment” (Eur J Med Chem, 2018)
Active and inactive are the calls of the source. The rule behind the calls is not given here.

Experiments:
[1] = target: T1, Cannabinoid receptor 2 (Homo sapiens, UniProt P34972); test: Displacement of [3H]CP55,940 from N-terminal HA-tagged human CB2 receptor expressed in HEK293 cell membranes at 10 uM after 1 hr by microbeta scintillation counting method relative to control
Method in brief: (§1)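 Single-point competition screen against [3H]CP55,940 in HEK293 cells over-expressing 3HA-tagged hCB2 or hCB1. Compounds giving more than 50% displacement went on to full concentration-response curves.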

[2] = target: T1, Cannabinoid receptor 2; test: Displacement of [3H]CP55,940 from N-terminal HA-tagged human CB2 receptor expressed in HEK293 cell membranes after 1 hr by microbeta scintillation counting method; details: read-out: Ki
[3] = target: T2, Cannabinoid receptor 1 (Homo sapiens, UniProt P21554); test: Displacement of [3H]CP55,940 from N-terminal HA-tagged human CB1 receptor expressed in HEK293 cell membranes at 10 uM after 1 hr by microbeta scintillation counting method relative to control; method in brief: as §1
[4] = target: T2, Cannabinoid receptor 1; test: Displacement of [3H]CP55,940 from N-terminal HA-tagged human CB1 receptor expressed in HEK293 cell membranes after 1 hr by microbeta scintillation counting method; details: read-out: Ki
[5] = target: T1, Cannabinoid receptor 2; test: Inverse agonist activity at N-terminal HA-tagged human CB2 receptor expressed in HEK293 cells transfected with YFP-Epac-RLuc assessed as increase in forskolin-stimulated cAMP level by BRET assay; type: functional, cell-based
Method in brief: (§2)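 BRET cAMP biosensor read-out in HEK293 cells expressing HA-tagged human CB1 or CB2, with forskolin stimulation (5 µM). Concentration-response curves; area-under-curve values normalised to forskolin alone = 100% and basal = 0%. EC50 taken for agonists and IC50 for inverse agonists. Mean of at least three independent experiments, each point in duplicate.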

[6] = target: T1, Cannabinoid receptor 2; test: Inverse agonist activity at N-terminal HA-tagged human CB2 receptor expressed in HEK293 cells transfected with YFP-Epac-RLuc assessed as increase in forskolin-stimulated cAMP level by BRET assay relative to control; type: functional, cell-based; method in brief: as §2
[7] = target: T2, Cannabinoid receptor 1; test: Agonist activity at N-terminal HA-tagged human CB1 receptor expressed in HEK293 cells transfected with YFP-Epac-RLuc assessed as decrease in forskolin-stimulated cAMP level by BRET assay relative to control; type: functional, cell-based; method in brief: as §2
[8] = target: T1, Cannabinoid receptor 2; test: Inverse agonist activity at N-terminal HA-tagged human CB2 receptor expressed in HEK293 cells transfected with YFP-Epac-RLuc assessed as increase in forskolin-stimulated cAMP level at 10 uM by BRET assay; type: functional, cell-based
[9] = target: T2, Cannabinoid receptor 1; test: Agonist activity at N-terminal HA-tagged human CB1 receptor expressed in HEK293 cells transfected with YFP-Epac-RLuc assessed as decrease in forskolin-stimulated cAMP level at 10 uM by BRET assay; type: functional, cell-based
Method in brief: (§3)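 Single-concentration screen at 10 µM in CB receptor-expressing HEK293 cells, run with and without CP55,940 as reference agonist. Forskolin-stimulated cAMP read by BRET biosensor. A fall in cAMP is scored as agonism and a rise as inverse agonism.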

[10] = tested on: HEK293; test: Effect on forskolin-stimulated cAMP level in HEK293 cells at 10 uM by BRET assay relative to control; type: ADME, cell-based; details: human, hek293, 10 µM
Method in brief: (§4)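 Wild-type HEK293 cells lacking transfected receptor, tested at 10 µM and 1 µM. Forskolin-stimulated cAMP measured by BRET as a check that responses are receptor-mediated.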

[11] = tested on: HEK293; test: Effect on forskolin-stimulated cAMP level in HEK293 cells at 1 uM by BRET assay relative to control; type: ADME, cell-based; details: human, hek293, 1 µM; method in brief: as §4
[12] = target: T1, Cannabinoid receptor 2; test: Agonist activity at N-terminal HA-tagged human CB2 receptor expressed in HEK293 cells transfected with YFP-Epac-RLuc assessed as decrease in forskolin-stimulated cAMP level by BRET assay; type: functional, cell-based; method in brief: as §2
[13] = target: T1, Cannabinoid receptor 2; test: Agonist activity at N-terminal HA-tagged human CB2 receptor expressed in HEK293 cells transfected with YFP-Epac-RLuc assessed as decrease in forskolin-stimulated cAMP level by BRET assay relative to control; type: functional, cell-based; method in brief: as §2
[14] = target: T1, Cannabinoid receptor 2; test: Agonist activity at N-terminal HA-tagged human CB2 receptor expressed in HEK293 cells transfected with YFP-Epac-RLuc assessed as decrease in forskolin-stimulated cAMP level at 10 uM by BRET assay; type: functional, cell-based; method in brief: as §3
[15] = target: Proprotein convertase subtilisin/kexin type 9 (Homo sapiens) (UniProt Q8NBP7); test: Inhibition of PCSK9 (unknown origin)
[16] = target: T3, Free fatty acid receptor 4 (Homo sapiens) (UniProt Q5NUL3); test: Agonist activity at GPR120 (unknown origin); type: functional
T3 sequence (whole entry): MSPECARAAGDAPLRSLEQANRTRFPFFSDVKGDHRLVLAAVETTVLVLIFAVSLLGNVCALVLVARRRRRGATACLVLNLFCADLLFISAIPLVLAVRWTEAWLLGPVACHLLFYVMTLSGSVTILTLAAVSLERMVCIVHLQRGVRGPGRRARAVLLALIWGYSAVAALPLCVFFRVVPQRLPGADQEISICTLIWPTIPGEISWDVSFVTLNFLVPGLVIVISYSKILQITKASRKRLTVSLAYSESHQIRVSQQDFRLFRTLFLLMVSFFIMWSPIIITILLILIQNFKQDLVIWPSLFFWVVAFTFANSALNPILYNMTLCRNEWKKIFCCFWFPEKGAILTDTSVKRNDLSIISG

[17] = target: Interleukin-17A (Homo sapiens) (UniProt Q16552); test: Inhibition of IL-17 (unknown origin) assessed as disruption of IL-17 protein-protein interaction
[18] = tested on: Leishmania donovani; test: Growth inhibition of Leishmania donovani; type: functional, organism-based
[19] = target: Potassium voltage-gated channel subfamily KQT member 2 (Homo sapiens) (UniProt O43526); test: Agonist activity at KCNQ2 (unknown origin)
[20] = target: T4, Potassium voltage-gated channel subfamily KQT member 3 (Homo sapiens) (UniProt O43525); test: Agonist activity at KCNQ3 (unknown origin)
T4 sequence (whole entry): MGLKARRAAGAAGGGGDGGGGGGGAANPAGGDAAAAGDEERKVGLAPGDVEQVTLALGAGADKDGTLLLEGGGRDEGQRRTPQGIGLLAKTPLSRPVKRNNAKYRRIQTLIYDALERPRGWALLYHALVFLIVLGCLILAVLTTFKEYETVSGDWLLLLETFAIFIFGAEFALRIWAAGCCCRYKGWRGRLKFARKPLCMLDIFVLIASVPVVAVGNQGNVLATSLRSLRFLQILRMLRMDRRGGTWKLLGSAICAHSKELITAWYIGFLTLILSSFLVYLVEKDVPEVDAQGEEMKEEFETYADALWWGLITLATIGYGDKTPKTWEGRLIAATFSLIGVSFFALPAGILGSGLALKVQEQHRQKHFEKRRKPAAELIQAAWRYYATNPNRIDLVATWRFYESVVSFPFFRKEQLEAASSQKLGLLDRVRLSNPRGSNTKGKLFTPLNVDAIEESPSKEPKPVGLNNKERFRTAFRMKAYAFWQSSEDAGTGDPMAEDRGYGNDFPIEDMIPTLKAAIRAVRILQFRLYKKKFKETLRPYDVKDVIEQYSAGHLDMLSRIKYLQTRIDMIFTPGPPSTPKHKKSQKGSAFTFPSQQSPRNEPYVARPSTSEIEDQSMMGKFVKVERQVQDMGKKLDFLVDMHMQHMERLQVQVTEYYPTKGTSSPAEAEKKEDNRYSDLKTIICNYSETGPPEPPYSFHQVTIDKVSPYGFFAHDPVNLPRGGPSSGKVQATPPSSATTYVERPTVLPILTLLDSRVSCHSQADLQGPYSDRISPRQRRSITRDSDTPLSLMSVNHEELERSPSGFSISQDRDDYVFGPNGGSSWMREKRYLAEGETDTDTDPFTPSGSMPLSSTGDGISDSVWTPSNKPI

[21] = target: T5, Nicotinamide N-methyltransferase (Homo sapiens) (UniProt P40261); test: Inhibition of NNMT (unknown origin)
T5 sequence (whole entry): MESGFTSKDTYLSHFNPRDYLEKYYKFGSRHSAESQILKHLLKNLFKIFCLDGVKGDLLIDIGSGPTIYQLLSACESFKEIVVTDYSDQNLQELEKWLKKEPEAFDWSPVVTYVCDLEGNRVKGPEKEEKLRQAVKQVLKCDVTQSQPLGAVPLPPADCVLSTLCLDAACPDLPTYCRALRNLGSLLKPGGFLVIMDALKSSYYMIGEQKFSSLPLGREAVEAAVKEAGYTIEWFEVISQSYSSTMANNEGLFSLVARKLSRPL

Chain of Proprotein convertase subtilisin/kexin type 9 (Homo sapiens) (Q8NBP7 31-152 limits assumed): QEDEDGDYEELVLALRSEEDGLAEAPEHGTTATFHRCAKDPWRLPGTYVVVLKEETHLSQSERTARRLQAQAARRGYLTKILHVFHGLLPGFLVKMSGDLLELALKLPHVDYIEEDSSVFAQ
Chain of Proprotein convertase subtilisin/kexin type 9 (Homo sapiens) (Q8NBP7 153-692 limits assumed): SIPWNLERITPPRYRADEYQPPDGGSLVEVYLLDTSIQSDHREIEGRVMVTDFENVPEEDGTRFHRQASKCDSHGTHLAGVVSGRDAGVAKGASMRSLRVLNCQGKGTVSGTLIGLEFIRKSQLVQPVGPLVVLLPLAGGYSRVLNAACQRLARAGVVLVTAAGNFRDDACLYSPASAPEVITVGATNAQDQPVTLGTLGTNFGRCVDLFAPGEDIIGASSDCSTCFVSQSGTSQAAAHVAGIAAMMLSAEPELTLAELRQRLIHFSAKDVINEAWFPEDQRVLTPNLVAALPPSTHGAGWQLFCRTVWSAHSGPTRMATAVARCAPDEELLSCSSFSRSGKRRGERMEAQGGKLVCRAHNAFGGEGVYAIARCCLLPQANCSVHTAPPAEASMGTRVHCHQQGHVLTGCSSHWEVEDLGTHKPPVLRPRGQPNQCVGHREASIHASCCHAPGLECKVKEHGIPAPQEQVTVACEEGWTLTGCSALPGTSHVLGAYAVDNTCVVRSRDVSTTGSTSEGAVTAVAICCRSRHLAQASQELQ
T1 sequence (P34972 whole entry): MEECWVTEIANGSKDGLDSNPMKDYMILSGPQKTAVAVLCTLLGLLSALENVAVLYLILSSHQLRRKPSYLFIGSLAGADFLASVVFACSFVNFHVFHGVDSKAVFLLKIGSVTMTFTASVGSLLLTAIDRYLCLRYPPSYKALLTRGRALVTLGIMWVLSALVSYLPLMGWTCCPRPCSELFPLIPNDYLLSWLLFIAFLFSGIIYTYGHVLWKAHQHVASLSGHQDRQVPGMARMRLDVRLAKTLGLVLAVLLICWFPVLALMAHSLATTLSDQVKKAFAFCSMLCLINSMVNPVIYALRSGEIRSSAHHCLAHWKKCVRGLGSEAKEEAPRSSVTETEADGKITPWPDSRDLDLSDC
Chain of Interleukin-17A (Homo sapiens) (Q16552 whole entry): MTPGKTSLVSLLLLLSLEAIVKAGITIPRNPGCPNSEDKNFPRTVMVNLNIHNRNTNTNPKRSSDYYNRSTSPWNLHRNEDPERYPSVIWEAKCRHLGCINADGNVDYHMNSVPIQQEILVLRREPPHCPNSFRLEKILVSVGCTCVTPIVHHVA
T2 sequence (P21554 whole entry): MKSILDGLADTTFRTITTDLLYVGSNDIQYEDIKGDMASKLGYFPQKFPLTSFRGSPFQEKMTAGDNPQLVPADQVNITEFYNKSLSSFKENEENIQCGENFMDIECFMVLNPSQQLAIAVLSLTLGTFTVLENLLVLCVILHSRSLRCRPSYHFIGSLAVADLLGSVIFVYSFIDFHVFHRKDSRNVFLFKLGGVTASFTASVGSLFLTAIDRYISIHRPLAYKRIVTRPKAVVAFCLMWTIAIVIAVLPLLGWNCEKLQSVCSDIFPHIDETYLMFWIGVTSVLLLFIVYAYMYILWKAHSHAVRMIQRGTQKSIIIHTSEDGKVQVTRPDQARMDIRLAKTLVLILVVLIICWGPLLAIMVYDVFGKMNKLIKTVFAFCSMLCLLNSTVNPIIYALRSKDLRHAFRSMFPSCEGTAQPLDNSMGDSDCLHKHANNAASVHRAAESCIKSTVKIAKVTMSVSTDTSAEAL
Chain of Potassium voltage-gated channel subfamily KQT member 2 (Homo sapiens) (O43526 whole entry): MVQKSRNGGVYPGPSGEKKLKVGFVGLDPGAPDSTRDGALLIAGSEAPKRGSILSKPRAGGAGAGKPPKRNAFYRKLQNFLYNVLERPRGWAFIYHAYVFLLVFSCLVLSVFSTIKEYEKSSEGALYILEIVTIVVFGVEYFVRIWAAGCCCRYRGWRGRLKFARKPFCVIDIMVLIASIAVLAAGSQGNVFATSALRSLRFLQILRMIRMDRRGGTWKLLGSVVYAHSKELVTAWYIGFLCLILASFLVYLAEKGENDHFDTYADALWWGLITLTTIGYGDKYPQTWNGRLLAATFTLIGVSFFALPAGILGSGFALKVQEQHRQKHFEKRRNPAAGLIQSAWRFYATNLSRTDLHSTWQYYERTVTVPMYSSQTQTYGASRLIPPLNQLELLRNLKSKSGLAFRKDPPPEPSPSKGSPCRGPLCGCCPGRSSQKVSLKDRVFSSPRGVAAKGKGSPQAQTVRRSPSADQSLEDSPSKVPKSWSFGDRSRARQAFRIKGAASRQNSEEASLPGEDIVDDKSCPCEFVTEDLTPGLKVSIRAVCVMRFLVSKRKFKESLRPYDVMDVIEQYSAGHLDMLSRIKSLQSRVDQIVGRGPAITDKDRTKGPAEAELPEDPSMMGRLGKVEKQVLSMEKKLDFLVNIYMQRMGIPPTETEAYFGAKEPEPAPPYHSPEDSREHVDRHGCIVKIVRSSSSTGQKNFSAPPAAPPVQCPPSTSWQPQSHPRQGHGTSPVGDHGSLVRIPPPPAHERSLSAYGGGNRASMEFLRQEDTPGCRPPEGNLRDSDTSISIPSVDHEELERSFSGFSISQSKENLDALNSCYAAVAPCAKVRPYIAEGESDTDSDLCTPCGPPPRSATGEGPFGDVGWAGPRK

Row | SMILES | inhibition [1] [%] | Ki [2] [nM] | inhibition [3] [%] | Ki [4] [nM] | Emax [7] [%] | Activity [9] | Activity [10] [%] | Activity [11] [%] | EC50 [12] [nM] | Emax [13] [%] | Activity [14] | inhibition [15] | Activity [16] | inhibition [17] | growth inhibition (GI) [18] | Activity [19] | Activity [20] | inhibition [21] | also measured
1 | COc1ccc(C(=O)c2cn(CC3CCOCC3)c3c(OCCCCCCNC(C)=O)cccc23)cc1 | > 50 | 1970 | > 50 | 3920 | 74.3 | Active | 128 | 114.8 |  |  |  |  |  |  |  |  |  |  | IC50 [5]: > 10000 nM; Emax [6]: 151%; Activity [8]: Active
2 | O=C(c1cccc2ccccc12)c1cn(CCN2CCOCC2)c2ccc(O)cc12 | > 50 | 169 | > 50 | 2840 | 54.6 | Active | 118.7 | 101.9 | 8.7 | 77.4 | Active |  |  |  |  |  |  |  | 
3 | COC(=O)CCCCOc1cccc2c(C(=O)c3ccc(OC)cc3)cn(CC3CCOCC3)c12 | > 50 | 201 | > 50 | 1580 | 77.8 | Active | 160.6 | 124.3 |  |  |  |  |  |  |  |  |  |  | IC50 [5]: > 10000 nM; Emax [6]: 166%; Activity [8]: Active
4 | O=C(c1cccc2ccccc12)c1cn(CC2CCOCC2)c2ccc(OCc3ccccc3)cc12 |  |  |  |  |  |  |  |  |  |  |  | inactive | inactive | inactive | inactive | inactive | inactive | inactive | 
5 | COc1ccc(C(=O)c2cn(CC3CCOCC3)c3c(OCc4ccccc4)cccc23)cc1 |  |  |  |  |  |  |  |  |  |  |  | inactive | inactive | inactive | inactive | inactive | inactive | inactive | 
6 | COc1ccc(C(=O)c2cn(CC3CCOCC3)c3ccc(OCc4ccccc4)cc23)cc1 |  |  |  |  |  |  |  |  |  |  |  | inactive | inactive | inactive | inactive | inactive | inactive | inactive | 
7 | COc1ccc(C(=O)c2cn(CC3CCOCC3)c3c(OCCCCC(=O)O)cccc23)cc1 | > 50 | 1310 | > 50 | > 10000 | 82.5 | Active | 129.1 | 105.6 |  |  |  |  |  |  |  |  |  |  | IC50 [5]: > 10000 nM; Emax [6]: 124%; Activity [8]: Active
8 | O=C(c1cccc2ccccc12)c1cn(CC2CCOCC2)c2ccc(O)cc12 | > 50 | 275 | > 50 | 824 | 52.4 | Active | 108.1 | 95 | 14.7 | 64.4 | Active | inactive | inactive | inactive | inactive | inactive | inactive | inactive | 
9 | COc1ccc(C(=O)c2cn(CC3CCOCC3)c3c(OCC(=O)O)cccc23)cc1 | > 50 | 582 | > 50 | > 10000 | 80.5 | Active | 102.8 | 104.5 | > 10000 | 84.9 | Active |  |  |  |  |  |  |  | 
10 | COc1ccc(C(=O)c2cn(CCN3CCOCC3)c3ccc(O)cc23)cc1 | > 50 | 747 | > 50 | > 10000 | 70.4 | Active | 105.2 | 101.9 | 5.4 | 67.5 | Active |  |  |  |  |  |  |  | 
11 | COc1ccc(C(=O)c2cn(CC3CCOCC3)c3ccc(OCC(=O)O)cc23)cc1 | > 50 | 1660 | > 50 | > 10000 | 60.4 | Active | 100.1 | 98.8 | 70.2 | 57.4 | Active |  |  |  |  |  |  |  | 
12 | O=C(c1cn(CCN2CCOCC2)c2ccc(O)cc12)C1CCCCC1 | > 50 | 895 | > 50 | > 10000 | 74.3 | Active | 105.1 | 105.9 | 18.6 | 74.1 | Active |  |  |  |  |  |  |  | 
